Data as given in ChEMBL document CHEMBL5260808, “Design of Phthalazinone Amide Histamine H1 Receptor Antagonists for Use in Rhinitis” (ACS Med Chem Lett, 2017).
Activity calls are given as the source filed them. The rule behind the calls is not given here.

Assays:
Histamine H1 receptor [1] = target: T1, Histamine H1 receptor (Homo sapiens, UniProt P35367); assay: Antagonist potency at human H1 receptor; settings: read-out: pA2 (converted)
Histamine H1 receptor [2] = target: T1, Histamine H1 receptor; assay: Antagonist activity against recombinant human H1 receptor expressed in CHO cells incubated for 30 mins by FLIPR analysis; assay type: cell-based
[3] = target: T2, Alpha-1A adrenergic receptor (Homo sapiens, UniProt P35348); assay: Antagonist activity against recombinant human adrenergic alpha1A receptor expressed in Rat1 cells incubated for 30 mins by FLIPR analysis; assay type: cell-based
T2 sequence (P35348 whole entry): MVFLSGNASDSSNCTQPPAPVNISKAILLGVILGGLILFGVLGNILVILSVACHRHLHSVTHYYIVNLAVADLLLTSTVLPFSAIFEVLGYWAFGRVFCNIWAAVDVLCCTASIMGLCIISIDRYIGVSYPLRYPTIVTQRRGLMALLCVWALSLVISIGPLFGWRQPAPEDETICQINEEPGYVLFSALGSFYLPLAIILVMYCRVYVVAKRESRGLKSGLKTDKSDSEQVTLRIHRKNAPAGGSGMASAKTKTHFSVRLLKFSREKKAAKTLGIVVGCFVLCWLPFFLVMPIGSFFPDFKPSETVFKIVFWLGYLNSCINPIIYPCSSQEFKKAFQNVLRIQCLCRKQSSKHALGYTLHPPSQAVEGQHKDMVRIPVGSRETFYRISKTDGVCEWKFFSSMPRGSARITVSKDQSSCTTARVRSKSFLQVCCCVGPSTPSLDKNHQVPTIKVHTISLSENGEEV
How it was run: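 Human α1A or α1B adrenoceptor in fibroblast cells. Plate-based calcium imaging.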

[4] = target: T3, Alpha-1B adrenergic receptor (Homo sapiens, UniProt P35368); assay: Antagonist activity against recombinant human adrenergic alpha1B receptor expressed in CHO cells incubated for 30 mins by FLIPR analysis; assay type: cell-based
T3 sequence (P35368 whole entry): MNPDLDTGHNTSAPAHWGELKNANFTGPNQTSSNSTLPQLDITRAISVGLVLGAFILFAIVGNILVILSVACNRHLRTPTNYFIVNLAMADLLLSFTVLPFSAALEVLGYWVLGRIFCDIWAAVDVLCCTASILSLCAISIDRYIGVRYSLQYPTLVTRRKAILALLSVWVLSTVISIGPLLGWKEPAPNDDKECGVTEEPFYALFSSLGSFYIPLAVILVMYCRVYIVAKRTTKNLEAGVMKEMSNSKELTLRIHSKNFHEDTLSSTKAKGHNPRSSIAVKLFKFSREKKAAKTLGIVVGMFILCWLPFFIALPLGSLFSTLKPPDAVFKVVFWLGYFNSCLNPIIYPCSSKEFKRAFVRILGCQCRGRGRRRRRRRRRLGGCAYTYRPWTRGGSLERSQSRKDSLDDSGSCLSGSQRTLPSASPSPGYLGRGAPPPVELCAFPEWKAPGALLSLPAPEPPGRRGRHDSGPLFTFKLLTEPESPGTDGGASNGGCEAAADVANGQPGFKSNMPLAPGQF

[5] = Distribution coefficient, log D of compound in n-octanol and phosphate buffered saline at pH 7.4 by HPLC analysis; assay type: physicochemical
[6] = target: Voltage-gated inwardly rectifying potassium channel KCNH2 (Homo sapiens, UniProt Q12809); assay: Displacement of [3H]dofetilide from human ERG expressed in CHO-K1 cell membrane measured after 45 mins by topcount scintillation counting method; assay type: toxicity, cell membranes
Sequence of Voltage-gated inwardly rectifying potassium channel KCNH2 (Q12809 whole entry): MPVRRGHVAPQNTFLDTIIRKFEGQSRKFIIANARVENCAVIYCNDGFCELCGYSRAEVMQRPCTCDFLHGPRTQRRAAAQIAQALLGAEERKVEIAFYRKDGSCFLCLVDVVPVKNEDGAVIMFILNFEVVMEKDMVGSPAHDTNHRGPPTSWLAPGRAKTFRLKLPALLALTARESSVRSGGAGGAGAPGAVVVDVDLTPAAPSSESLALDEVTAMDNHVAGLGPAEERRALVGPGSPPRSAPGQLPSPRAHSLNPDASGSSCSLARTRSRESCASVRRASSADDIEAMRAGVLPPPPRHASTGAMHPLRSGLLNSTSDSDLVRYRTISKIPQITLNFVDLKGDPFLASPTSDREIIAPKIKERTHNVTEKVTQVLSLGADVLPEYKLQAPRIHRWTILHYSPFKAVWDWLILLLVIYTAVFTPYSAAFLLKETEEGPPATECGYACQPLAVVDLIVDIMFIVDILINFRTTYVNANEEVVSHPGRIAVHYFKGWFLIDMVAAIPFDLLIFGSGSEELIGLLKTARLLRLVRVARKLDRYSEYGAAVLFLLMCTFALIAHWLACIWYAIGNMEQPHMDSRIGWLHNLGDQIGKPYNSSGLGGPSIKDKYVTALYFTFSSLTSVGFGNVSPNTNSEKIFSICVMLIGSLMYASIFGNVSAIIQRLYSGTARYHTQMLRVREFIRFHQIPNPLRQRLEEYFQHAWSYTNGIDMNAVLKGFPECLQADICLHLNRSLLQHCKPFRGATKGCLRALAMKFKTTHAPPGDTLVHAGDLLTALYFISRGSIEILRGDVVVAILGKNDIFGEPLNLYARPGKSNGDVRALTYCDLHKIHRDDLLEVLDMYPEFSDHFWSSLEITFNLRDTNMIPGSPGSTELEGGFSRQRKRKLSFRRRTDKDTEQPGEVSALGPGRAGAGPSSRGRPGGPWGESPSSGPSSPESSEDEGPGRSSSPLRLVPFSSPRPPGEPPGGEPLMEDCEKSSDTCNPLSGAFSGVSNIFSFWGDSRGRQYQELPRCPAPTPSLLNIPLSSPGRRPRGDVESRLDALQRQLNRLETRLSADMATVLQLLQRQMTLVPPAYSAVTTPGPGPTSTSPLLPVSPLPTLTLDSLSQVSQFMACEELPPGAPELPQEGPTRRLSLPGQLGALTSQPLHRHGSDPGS

Cavia porcellus [7] = assay: Antihistamine activity against conscious unrestrained ovalbumin and aluminum hydroxide sensitized guinea pigs assessed as inhibition of histamine-induced nasal congestion by measuring time duration of action at 1 mg/ml, intranasal measured after 1 to 24 hrs; assay type: functional; settings: time 1-24 hrs
How it was run: (§1)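 Guinea pigs dosed intranasally with a 1 mg/mL solution (25 μL/nostril). Bilateral histamine challenge (15 or 10 mM, 25 μL/nostril, light isoflurane anesthesia) given 1 and 24 h after dosing. […] Comparison with vehicle-pretreated/histamine-challenged controls; mean ± SEM, n = 16–27 per group; p < 0.05.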

[8] = Drug metabolism in human hepatocytes assessed as metabolite formation at 10 uM measured after 3 hrs by LC-MS/MS analysis; assay type: ADME, cell-based, Hepatocyte
How it was run: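 Cryopreserved human hepatocytes incubated with compound (10 μM initial) for 3 h. Metabolites detected and profiled by LC–MS/MS.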

[9] = Drug metabolism in monkey intestinal microsomes assessed as rate of metabolism; assay type: ADME, Macaca mulatta, Intestine; settings: rhesus monkey
How it was run: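 Intestinal microsomes from monkey; in vitro rate of metabolism given in mL/min/g.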

[10] = Drug metabolism in dog liver microsomes assessed as rate of metabolism; assay type: ADME, Canis lupus familiaris
[11] = Drug metabolism in human liver microsomes assessed as rate of metabolism; assay type: ADME
[12] = Drug metabolism in rat liver microsomes assessed as rate of metabolism; assay type: ADME
[13] = Drug metabolism in mouse liver microsomes assessed as rate of metabolism; assay type: ADME
[14] = Drug absorption into hepatic portal vein of CD Sprague-Dawley rat at 3 mg/kg, po; assay type: ADME, organism-based; settings: read-out: Drug absorption
How it was run: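 Male CD Sprague–Dawley rats dosed orally at 3 mg/kg. Absorption measured into the hepatic portal vein.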

[15] = Oral bioavailability in CD Sprague-Dawley rat at 300 mg/kg; assay type: ADME, organism-based; settings: in vivo
How it was run: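 Male CD Sprague–Dawley rats dosed orally at 300 mg/kg. Vehicle was H2O–PEG200–DMSO (50:45:5). Oral bioavailability determined from blood concentrations.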

[16] = Elimination in iv dosed dog urine; assay type: ADME, organism-based, Canis lupus familiaris; settings: read-out: Drug excretion
How it was run: (§2)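 Beagle dogs dosed iv at 1 mg/kg, or subcutaneously in one dog. Parent compound measured in urine.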

[17] = Elimination in sc dosed dog urine; assay type: ADME, organism-based, Canis lupus familiaris; settings: read-out: Drug excretion; how it was run: as §2
Cavia porcellus [18] = assay: Antihistamine activity against conscious unrestrained ovalbumin and aluminum hydroxide sensitized guinea pigs assessed as inhibition of histamine-induced nasal congestion at 1 mg/ml, intranasal measured after 1 to 24 hrs relative to control; assay type: functional, organism-based; settings: time 1-24 hrs; how it was run: as §1
[19] = target: D(1A) dopamine receptor (Homo sapiens) (UniProt P21728); assay: Inhibition of human dopamine D1 receptor at 1 uM relative to control
Sequence of D(1A) dopamine receptor (Homo sapiens) (P21728 whole entry): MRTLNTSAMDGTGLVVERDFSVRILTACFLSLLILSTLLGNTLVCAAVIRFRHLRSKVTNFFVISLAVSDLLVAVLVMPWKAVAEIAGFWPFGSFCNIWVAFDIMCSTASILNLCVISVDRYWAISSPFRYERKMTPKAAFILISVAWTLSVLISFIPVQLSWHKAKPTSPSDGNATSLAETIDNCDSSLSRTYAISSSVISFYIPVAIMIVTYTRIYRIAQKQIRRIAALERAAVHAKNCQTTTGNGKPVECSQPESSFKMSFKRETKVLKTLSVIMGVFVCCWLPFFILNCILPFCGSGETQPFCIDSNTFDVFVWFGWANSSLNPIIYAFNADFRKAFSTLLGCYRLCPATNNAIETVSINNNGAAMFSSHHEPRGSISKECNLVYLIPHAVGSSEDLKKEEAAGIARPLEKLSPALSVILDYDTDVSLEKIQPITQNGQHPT

[20] = target: D(2) dopamine receptor (Homo sapiens) (UniProt P14416); assay: Inhibition of human dopamine D2S receptor at 1 uM relative to control
Sequence of D(2) dopamine receptor (Homo sapiens) (P14416 whole entry): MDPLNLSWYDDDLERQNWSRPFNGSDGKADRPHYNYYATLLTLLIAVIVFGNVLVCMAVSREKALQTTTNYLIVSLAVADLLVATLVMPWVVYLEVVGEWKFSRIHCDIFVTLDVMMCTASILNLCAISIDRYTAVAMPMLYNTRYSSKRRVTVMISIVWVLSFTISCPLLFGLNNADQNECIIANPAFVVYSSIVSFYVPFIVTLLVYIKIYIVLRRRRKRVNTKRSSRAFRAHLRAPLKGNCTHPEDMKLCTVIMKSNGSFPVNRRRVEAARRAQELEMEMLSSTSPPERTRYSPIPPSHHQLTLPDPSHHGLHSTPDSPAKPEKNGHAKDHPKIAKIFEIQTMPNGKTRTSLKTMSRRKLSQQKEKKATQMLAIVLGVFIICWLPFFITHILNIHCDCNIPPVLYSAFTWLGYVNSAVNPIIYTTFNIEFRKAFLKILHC

[21] = target: 5-hydroxytryptamine receptor 2A (Homo sapiens) (UniProt P28223); assay: Inhibition of human 5-HT2A receptor at 1 uM relative to control
Sequence of 5-hydroxytryptamine receptor 2A (Homo sapiens) (P28223 whole entry): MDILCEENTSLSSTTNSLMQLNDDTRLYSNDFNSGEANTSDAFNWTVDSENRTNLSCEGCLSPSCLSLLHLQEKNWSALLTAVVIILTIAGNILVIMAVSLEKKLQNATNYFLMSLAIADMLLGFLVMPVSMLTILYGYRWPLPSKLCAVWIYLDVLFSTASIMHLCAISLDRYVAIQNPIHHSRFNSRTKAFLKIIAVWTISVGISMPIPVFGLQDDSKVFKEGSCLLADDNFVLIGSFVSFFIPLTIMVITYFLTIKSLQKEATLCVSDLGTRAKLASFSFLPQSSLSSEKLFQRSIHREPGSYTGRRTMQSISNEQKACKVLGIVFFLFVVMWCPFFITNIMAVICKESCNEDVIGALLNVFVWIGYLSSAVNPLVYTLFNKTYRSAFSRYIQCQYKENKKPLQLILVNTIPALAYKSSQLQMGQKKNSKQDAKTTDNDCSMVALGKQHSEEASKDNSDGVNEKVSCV

[22] = target: 5-hydroxytryptamine receptor 6 (Homo sapiens) (UniProt P50406); assay: Inhibition of human 5-HT6 receptor at 1 uM relative to control
Sequence of 5-hydroxytryptamine receptor 6 (Homo sapiens) (P50406 whole entry): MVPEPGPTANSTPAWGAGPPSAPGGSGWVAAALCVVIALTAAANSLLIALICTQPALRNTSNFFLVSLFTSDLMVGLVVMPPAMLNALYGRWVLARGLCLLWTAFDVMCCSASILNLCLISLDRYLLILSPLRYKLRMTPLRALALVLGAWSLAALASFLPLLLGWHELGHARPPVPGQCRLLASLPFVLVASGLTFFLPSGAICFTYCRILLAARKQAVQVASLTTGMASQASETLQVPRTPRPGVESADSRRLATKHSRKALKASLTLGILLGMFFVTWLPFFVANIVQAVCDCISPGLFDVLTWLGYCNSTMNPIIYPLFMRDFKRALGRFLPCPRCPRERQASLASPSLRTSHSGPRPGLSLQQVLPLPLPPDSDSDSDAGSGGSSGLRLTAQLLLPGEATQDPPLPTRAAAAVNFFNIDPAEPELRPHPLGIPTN

[23] = target: 5-hydroxytryptamine receptor 7 (Homo sapiens) (UniProt P34969); assay: Inhibition of human 5-HT7 receptor at 1 uM relative to control
Sequence of 5-hydroxytryptamine receptor 7 (Homo sapiens) (P34969 whole entry): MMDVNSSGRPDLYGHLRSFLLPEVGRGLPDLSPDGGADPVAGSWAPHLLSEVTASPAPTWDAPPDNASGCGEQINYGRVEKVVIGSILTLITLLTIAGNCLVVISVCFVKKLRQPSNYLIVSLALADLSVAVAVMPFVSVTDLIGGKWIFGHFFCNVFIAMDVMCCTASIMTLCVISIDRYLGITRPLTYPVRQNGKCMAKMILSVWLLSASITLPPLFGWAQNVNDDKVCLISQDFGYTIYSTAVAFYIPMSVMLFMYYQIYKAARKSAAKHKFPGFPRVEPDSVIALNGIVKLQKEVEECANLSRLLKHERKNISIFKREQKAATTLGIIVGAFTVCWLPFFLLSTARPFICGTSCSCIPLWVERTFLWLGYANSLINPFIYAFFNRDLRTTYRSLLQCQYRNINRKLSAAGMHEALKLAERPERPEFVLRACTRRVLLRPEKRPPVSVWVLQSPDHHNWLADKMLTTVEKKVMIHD

[24] = Bioavailability in human; assay type: ADME, organism-based; settings: in vivo
[25] = Elimination half life in Beagle dog at 2 mg/kg, po and 1 mg/kg, iv; assay type: ADME, organism-based, Canis lupus familiaris; settings: in vivo, read-out: beta t1/2 (converted)
How it was run: (§3)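 Male CD Sprague–Dawley rats and Beagle dogs. Solution in H2O–PEG200–DMSO (50:45:5), given iv at 1 mg/kg, and po at 3 mg/kg (rat) or 2 mg/kg (dog). Vss and elimination half-life derived after iv dosing.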

[26] = Elimination half life in CD Sprague-Dawley rat at 3 mg/kg, po and 1 mg/kg, iv; assay type: ADME, organism-based; settings: in vivo, read-out: beta t1/2 (converted); how it was run: as §3
[27] = Volume of distribution at steady state in CD Sprague-Dawley rat at 3 mg/kg, po and 1 mg/kg, iv; assay type: ADME, organism-based; settings: in vivo; how it was run: as §3
[28] = Volume of distribution at steady state in Beagle dog at 2 mg/kg, po and 1 mg/kg, iv; assay type: ADME, organism-based, Canis lupus familiaris; settings: in vivo; how it was run: as §3
[29] = Drug uptake in rat brain at 1 mg/kg, iv bolus dose; assay type: ADME, organism-based; settings: in vivo
How it was run: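 Rats given a 1 mg/kg intravenous bolus. Brain and blood sampled at 5 min; brain–blood ratio and brain concentration determined, n = 3.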

[30] = Ratio of drug level in rat brain to blood at 1 mg/kg, iv bolus dose measured after 5 mins

T1 sequence (P35367 whole entry): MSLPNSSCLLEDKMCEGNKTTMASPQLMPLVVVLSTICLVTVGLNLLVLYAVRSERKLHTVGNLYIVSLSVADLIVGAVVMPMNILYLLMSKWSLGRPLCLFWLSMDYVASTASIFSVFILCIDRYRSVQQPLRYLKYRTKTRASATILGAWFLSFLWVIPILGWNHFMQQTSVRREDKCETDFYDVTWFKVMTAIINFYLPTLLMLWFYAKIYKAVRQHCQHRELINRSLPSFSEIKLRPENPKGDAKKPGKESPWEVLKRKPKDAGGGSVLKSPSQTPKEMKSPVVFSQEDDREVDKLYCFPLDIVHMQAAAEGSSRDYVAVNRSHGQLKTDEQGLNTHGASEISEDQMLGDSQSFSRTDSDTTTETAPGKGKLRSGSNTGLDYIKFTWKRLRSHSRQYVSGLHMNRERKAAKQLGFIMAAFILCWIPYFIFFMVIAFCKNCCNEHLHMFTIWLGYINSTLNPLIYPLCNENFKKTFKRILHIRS

CCC(=O)NCCN1CCC[C@@H]1Cn1nc(Cc2ccc(Cl)cc2)c2ccccc2c1=O
Kb (Histamine H1 receptor [1]): 0.251 nM
Ki (Histamine H1 receptor [2]): 0.631 nM
Ki [3]: 15.8 nM
Ki [4]: 15.8 nM
logD [5]: 3.4
IC50 [6]: 200 nM

O=C(NCCN1CCC[C@@H]1Cn1nc(Cc2ccc(Cl)cc2)c2ccccc2c1=O)C1CCCC1
Kb (Histamine H1 receptor [1]): 0.316 nM
Ki (Histamine H1 receptor [2]): 3.98 nM
Ki [3]: 79.4 nM
Ki [4]: 79.4 nM
logD [5]: 3.9
IC50 [6]: 50.1 nM

COCCCC(=O)NCCN1CCC[C@@H]1Cn1nc(Cc2ccc(Cl)cc2)c2ccccc2c1=O.Cl
Time (Cavia porcellus [7]): <48 h
Drug metabolism [8]: Metabolite_Detected
CLint scaled [9]: > 50 mL/min/g
Drug metabolism [10]: 12 mL/min/g
Drug metabolism [11]: 25 mL/min/g
Drug metabolism [12]: 50 mL/min/g
Drug metabolism [13]: 50 mL/min/g
Fa [14]: 3%
bioavailability [15]: < 3%
dose excreted [16]: < 3%
dose excreted [17]: < 3%

COCCCC(=O)NCCN1CCC[C@@H]1Cn1nc(Cc2ccc(Cl)cc2)c2ccccc2c1=O
Activity (Cavia porcellus [18]): Active
inhibition [19]: > 50%
inhibition [20]: > 50%
inhibition [21]: > 50%
inhibition [22]: > 50%
inhibition [23]: > 50%

CN1CCCC(n2nc(Cc3ccc(Cl)cc3)c3ccccc3c2=O)CC1 (stereo unspecified) [AZELASTINE]
bioavailability [24]: 40%
logD [5]: 2.3

CCCC(=O)NCCN1CCC[C@@H]1Cn1nc(Cc2ccc(Cl)cc2)c2ccccc2c1=O
Kb (Histamine H1 receptor [1]): 0.631 nM
Ki (Histamine H1 receptor [2]): 0.794 nM
Ki [3]: 31.6 nM
Ki [4]: 79.4 nM
logD [5]: 3.7
IC50 [6]: 63.1 nM

CCCNC(=O)CCCN1CCC[C@@H]1Cn1nc(Cc2ccc(Cl)cc2)c2ccccc2c1=O
Kb (Histamine H1 receptor [1]): 0.158 nM
Ki (Histamine H1 receptor [2]): 5.01 nM
Ki [3]: 10 nM
Ki [4]: 31.6 nM
logD [5]: 3.3
IC50 [6]: 1.58 nM

COCCNC(=O)CCCN1CCC[C@@H]1Cn1nc(Cc2ccc(Cl)cc2)c2ccccc2c1=O
Kb (Histamine H1 receptor [1]): 0.501 nM
Ki (Histamine H1 receptor [2]): 0.794 nM
Ki [3]: 6.31 nM
Ki [4]: 10 nM
logD [5]: 2.5
IC50 [6]: 39.8 nM

COCCC(=O)NCCN1CCC[C@@H]1Cn1nc(Cc2ccc(Cl)cc2)c2ccccc2c1=O
Kb (Histamine H1 receptor [1]): 0.501 nM
Ki (Histamine H1 receptor [2]): 0.794 nM
Ki [3]: 7.94 nM
Ki [4]: 63.1 nM
logD [5]: 3.2
IC50 [6]: 398 nM

COCCCC(=O)N(C)CCN1CCC[C@@H]1Cn1nc(Cc2ccc(Cl)cc2)c2ccccc2c1=O
Kb (Histamine H1 receptor [1]): 0.1 nM
Ki (Histamine H1 receptor [2]): 3.16 nM
Ki [3]: 31.6 nM
Ki [4]: 126 nM
logD [5]: 3.5
IC50 [6]: 398 nM

O=C(NCCN1CCC[C@@H]1Cn1nc(Cc2ccc(Cl)cc2)c2ccccc2c1=O)C1CCOCC1
Kb (Histamine H1 receptor [1]): 0.794 nM
Ki (Histamine H1 receptor [2]): 10 nM
Ki [3]: 200 nM
logD [5]: 3.3
IC50 [6]: 794 nM

CC(C)C(=O)NCCN1CCC[C@@H]1Cn1nc(Cc2ccc(Cl)cc2)c2ccccc2c1=O
Kb (Histamine H1 receptor [1]): 0.132 nM
Ki (Histamine H1 receptor [2]): 3.98 nM
Ki [3]: 3.98 nM
Ki [4]: 63.1 nM
logD [5]: 3.2
IC50 [6]: 398 nM

COCC(=O)NCCN1CCC[C@@H]1Cn1nc(Cc2ccc(Cl)cc2)c2ccccc2c1=O
Kb (Histamine H1 receptor [1]): 0.2 nM
Ki (Histamine H1 receptor [2]): 1.26 nM
Ki [3]: 50.1 nM
Ki [4]: 31.6 nM
logD [5]: 3.1
IC50 [6]: 200 nM

COCCCC(=O)NCCN1CCC[C@@H]1Cn1nc(Cc2ccc(Cl)cc2)c2ccccc2c1=O.O=C(O)C(F)(F)F
Time (Cavia porcellus [7]): <48 h
half-life [25]: 30 min
half-life [26]: 12 min
Vdss [27]: 0.7 L/kg
Vdss [28]: 1.1 L/kg
Drug uptake [29]: 121 ng/g
Kp at 5 min [30]: 0.18
logD [5]: 3.5
